Compound activity deposited in PubChem BioAssay by The Scripps Research Institute Molecular Screening Center.
Most compounds without a hit are left out; they make up all but 2.9% or so of the library.
OX1R antag-1 – antagonists of human orexin 1 receptor (OX1R); Orexin/Hypocretin receptor type 1 (Homo sapiens), O43613; OX1R-expressing cells, FRET antagonist read-out; inhibition, % at 6.6 µM; hit rate 1.8% among 330,000; AID 485270, 2010; in the data active = inhibition mostly above about 38%, no sharp cut-off; inactive = mostly below about 40%;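 also: 0% = agonist challenge alone and 100% = reference antagonist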
Target sequence (O43613 whole entry, looked up): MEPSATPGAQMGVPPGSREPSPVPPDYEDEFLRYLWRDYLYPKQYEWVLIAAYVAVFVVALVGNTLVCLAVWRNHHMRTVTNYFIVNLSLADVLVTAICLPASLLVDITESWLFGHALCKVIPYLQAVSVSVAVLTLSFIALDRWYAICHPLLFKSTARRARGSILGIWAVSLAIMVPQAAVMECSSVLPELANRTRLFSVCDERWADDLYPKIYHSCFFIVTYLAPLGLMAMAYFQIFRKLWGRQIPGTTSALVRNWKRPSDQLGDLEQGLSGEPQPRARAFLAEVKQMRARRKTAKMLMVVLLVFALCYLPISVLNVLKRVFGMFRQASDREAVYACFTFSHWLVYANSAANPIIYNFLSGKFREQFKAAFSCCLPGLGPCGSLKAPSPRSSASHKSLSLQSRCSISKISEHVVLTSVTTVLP
CHO-K1 Ca ag – counter-screen for M1 agonists: effect in parental CHO-K1 cells | activation, % at 3 µM | hit rate 0.48% among 360,000 | AID 602248, 2012 | Fluo-8 calcium fluorescence; scaled to maximal ATP response, vehicle zero; in the data active = activation above about 15%;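 also: untransfected CHO-K1 host cells lacking M1 receptor as counterscreen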
OX1R antag-2 – OX1R (HCRTR1) antagonists, primary screen, fluorescence, CHO/OX1R cells, Fluo-8 calcium, orexin A. Fluo-8 calcium fluorescence. inhibition, % at 5 µM. hit rate 0.43% among 330,000;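 active = inhibition above its plate's threshold, mean inhibition of all tested compounds on the plate plus 3 SD, cut at about 37% in these data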;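 also: 0% = orexin A challenge wells and 100% = SB-334867-A antagonist wells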
CHO parental Ca – ATP-evoked calcium signal inhibitors, parental CHO, primary screen, counter-screen for OX1R antagonist project, cell-based, fluorescence, Fluo-8 calcium dye | hit rate 0.63% among 330,000 | parental CHO-K1, ATP-induced calcium, Fluo-8 fluorescence | inhibition, % at 5.6 µM;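 active = inhibition above that plate's mean sample inhibition plus 3 SD, cut at about 26% in these data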;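 also: 0% = ATP-challenged DMSO wells and 100% = DMSO wells without ATP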
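Assay system – parental CHO cells · Reagent – ATP stimulus · Detection – intracellular calcium via Fluo-8 no-wash fluorescent dye · Evaluation – percent inhibition of ATP-evoked calcium rise, normalized to controls · Controls – ATP wells versus no-ATP DMSO wells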
CHO-K1 Ca PAM – nonselective calcium activators in parental CHO-K1 cells, primary screen, counter-screen for M1 PAM project, cell-based, Fluo-8 calcium fluorescence, full deck, 1536-well; ATP EC20; 0% at ATP EC20, 100% at ATP max; activation, % at 3 µM; hit rate 0.02% among 360,000;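 active = activation above the run cutoff, the mean activation of all test compounds plus 3 SD, cut at about 40% in these data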;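 also: peak over basal fluorescence ratio in a 140 s read after ATP addition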
CHO-K1 Ca antag – M1 antagonist counterscreen hit in parental CHO-K1 cells; ATP-induced calcium, Fluo-8 fluorescence; inhibition, % at 3 µM; hit rate 0.6% among 360,000;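 active = inhibition above a per-plate cutoff, the plate's mean sample inhibition plus 3 SD, cut at about 24% in these data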;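 also: 0% = DMSO plus EC80 ATP and 100% = DMSO alone without ATP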
* marks the source's active call; other numbers are inactive results.

Cc1onc(-c2ccccc2)c1C(=O)Nc1nnc(CC(C)C)s1 was read as OX1R antag-1 4, CHO-K1 Ca ag 1, OX1R antag-2 -31, CHO parental Ca -12, CHO-K1 Ca PAM 21 and CHO-K1 Ca antag -15.
Screening Cc1c(N2C(=O)c3cccc4cccc(c34)C2=O)cnn1C returned OX1R antag-1 51*, CHO-K1 Ca ag 0, OX1R antag-2 -19, CHO parental Ca -23, CHO-K1 Ca PAM -9 and CHO-K1 Ca antag 9.
`Cc1cc(C)cc(NS(=O)(=O)c2c(C)[nH]c(=O)[nH]c2=O)c1` gave CHO-K1 Ca ag 2, CHO-K1 Ca PAM 4 and CHO-K1 Ca antag 27*.
For Cc1ccccc1S(=O)(=O)N1[C@@H](c2ccc(Cl)cc2)C(C(=O)O)=CC[C@H]1c1ccc(Cl)cc1 the results were OX1R antag-1 35, CHO-K1 Ca ag 0, OX1R antag-2 29, CHO parental Ca -5, CHO-K1 Ca PAM 3 and CHO-K1 Ca antag -12.
Screening COc1ccc(N2CCn3c2nc2c3c(=O)n(CCCc3ccccc3)c(=O)n2C)c(OC)c1 returned OX1R antag-1 12, CHO-K1 Ca ag 1, OX1R antag-2 3, CHO parental Ca 55*, CHO-K1 Ca PAM -2 and CHO-K1 Ca antag -1.
O=C(COc1ccc2c(-c3ccccc3)cc(=O)oc2c1)Nc1ccc(CCO)cc1 was read as OX1R antag-1 15, CHO-K1 Ca ag 18*, OX1R antag-2 2, CHO parental Ca 14, CHO-K1 Ca PAM -20 and CHO-K1 Ca antag 26*.
CC(C)=CCCC(C)NC(=O)NC1CCCCC1 (stereo not drawn) was read as OX1R antag-1 22, CHO-K1 Ca ag 0, OX1R antag-2 -26, CHO parental Ca -24, CHO-K1 Ca PAM -9 and CHO-K1 Ca antag 25*.
Screening O=C(Nc1ccc(Br)cn1)c1ccc(Br)s1 returned OX1R antag-1 38, CHO-K1 Ca ag 0, OX1R antag-2 -45, CHO parental Ca -24, CHO-K1 Ca PAM 2 and CHO-K1 Ca antag -8.
Cc1ccccc1OCC(=O)NC(=S)Nc1ccc2c3c(cccc13)CC2 was read as OX1R antag-1 -7, CHO-K1 Ca ag -1, OX1R antag-2 -4, CHO parental Ca -2, CHO-K1 Ca PAM -5 and CHO-K1 Ca antag 4.
Screening Cc1ccc(Sc2ncccc2[N+](=O)[O-])cc1 returned OX1R antag-1 1, CHO-K1 Ca ag -1, OX1R antag-2 -8, CHO parental Ca -11, CHO-K1 Ca PAM 10 and CHO-K1 Ca antag -10.
Screening COC(=O)c1cn(NC(=O)Cc2cccc(C(F)(F)F)c2)c(=O)c2ccccc12 returned OX1R antag-1 76*, CHO-K1 Ca ag 0, OX1R antag-2 -8, CHO parental Ca 2, CHO-K1 Ca PAM 12 and CHO-K1 Ca antag -11.
Screening O=C(NCc1cccc(Cl)c1)C1CCC(=O)N(CCN2CCOCC2)C1 (stereo not drawn) returned OX1R antag-1 12, CHO-K1 Ca ag 2, OX1R antag-2 -20, CHO parental Ca -3, CHO-K1 Ca PAM 13 and CHO-K1 Ca antag 1.
For CCc1ccc(CN2C(=O)c3ccccc3C2C(=O)NC(C)CC)cc1 (stereo not drawn) the results were OX1R antag-1 -12, CHO-K1 Ca ag -1, OX1R antag-2 -22, CHO parental Ca -10, CHO-K1 Ca PAM 8 and CHO-K1 Ca antag 4.
`COc1cc(N/C(=N/S(=O)(=O)c2ccccc2)c2ccccc2)ncn1` gave OX1R antag-1 7, CHO-K1 Ca ag 0, OX1R antag-2 -19, CHO parental Ca 2, CHO-K1 Ca PAM -6 and CHO-K1 Ca antag 25*.
COCCNC(=O)C1(C)CCCN(Cc2ccc(-n3ccnc3)cc2)C1 (stereo not drawn) was read as CHO-K1 Ca ag 0, CHO-K1 Ca PAM -1 and CHO-K1 Ca antag 4.
For CC(=O)CC(c1ccccc1)S(=O)(=O)c1ccc([N+](=O)[O-])cc1 (stereo not drawn) the results were OX1R antag-1 13, CHO-K1 Ca ag 1, OX1R antag-2 -8, CHO parental Ca 7, CHO-K1 Ca PAM 18 and CHO-K1 Ca antag -12.
`Cc1cc(S(=O)(=O)c2ccc([N+](=O)[O-])cn2)ccc1Br` gave OX1R antag-1 32, CHO-K1 Ca ag 0, OX1R antag-2 34, CHO parental Ca 55*, CHO-K1 Ca PAM -26 and CHO-K1 Ca antag 9.
COc1ccc(N2CC(C(=O)N3CCN(S(=O)(=O)c4ccc(F)c(F)c4)CC3)CC2=O)c(OC)c1 (stereo not drawn) was read as CHO-K1 Ca ag 0, CHO-K1 Ca PAM -11 and CHO-K1 Ca antag -11.
Cc1ccc(NC(=O)c2ccc(S(=O)(=O)NCc3cccnc3)cc2)c(C)c1 was read as OX1R antag-1 15, CHO-K1 Ca ag 4, OX1R antag-2 -49, CHO parental Ca -10, CHO-K1 Ca PAM 5 and CHO-K1 Ca antag -5.
`COc1ccc(OC)c(/C=C/C(=O)Nc2ccc3c(c2)CCC3)c1` gave OX1R antag-1 69*, CHO-K1 Ca ag -1, OX1R antag-2 -26, CHO parental Ca -10, CHO-K1 Ca PAM -5 and CHO-K1 Ca antag 10.
For O=C(CCn1c(=O)oc2ccccc21)NCc1ccc2c(c1)OCO2 the results were OX1R antag-1 5, CHO-K1 Ca ag 0, OX1R antag-2 -8, CHO parental Ca -4, CHO-K1 Ca PAM 23 and CHO-K1 Ca antag -8.
Screening Cn1cccc1C(=O)NC1CCCCC1 returned OX1R antag-1 24, CHO-K1 Ca ag 1, OX1R antag-2 -11, CHO parental Ca -16, CHO-K1 Ca PAM 5 and CHO-K1 Ca antag -8.
For NCCCC[C@@H]1NC(=O)c2cc([N+](=O)[O-])cc(I)c2SC[C@@H](C(N)=O)NC(=O)[C@H](Cc2ccc(O)cc2)NC1=O the results were OX1R antag-1 73*, CHO-K1 Ca ag 0, OX1R antag-2 -16, CHO parental Ca 8, CHO-K1 Ca PAM -16 and CHO-K1 Ca antag -4.
`Cn1nc(C(F)(F)F)c(-c2ccc(Br)cc2)c1NC(=O)Nc1ccc(F)cc1F` gave OX1R antag-1 24, CHO-K1 Ca ag 9, OX1R antag-2 46*, CHO parental Ca 33, CHO-K1 Ca PAM -21 and CHO-K1 Ca antag 20.
COc1cc(SC)ccc1C(=O)OCC(=O)NCCNC(=O)COC(=O)c1ccc(SC)cc1OC was read as OX1R antag-1 46, CHO-K1 Ca ag 2, OX1R antag-2 -10, CHO parental Ca -15, CHO-K1 Ca PAM -2 and CHO-K1 Ca antag 6.
For Cc1csc(NC(=O)c2ccc(Cn3nc(C)c(Br)c3C)o2)n1 the results were OX1R antag-1 18, CHO-K1 Ca ag 17*, OX1R antag-2 19, CHO parental Ca 25, CHO-K1 Ca PAM 4 and CHO-K1 Ca antag 14.
For Brc1c(-c2ccccc2)nc2n1Cc1ccccc1-2 the results were OX1R antag-1 64*, CHO-K1 Ca ag 1, OX1R antag-2 -29, CHO parental Ca -25, CHO-K1 Ca PAM 18 and CHO-K1 Ca antag -7.
